Active and inactive are the calls of the source. No cut-off for these calls is given here.
Experiments:
[1] = target: T1, Fatty-acid amide hydrolase 1 (Homo sapiens, UniProt O00519); assay: Inhibition of human FAAH1 expressed in HEK293 cell membrane-enriched lysate using AMC arachidonyl amide as substrate preincubated for 50 mins followed by substrate addition measured after 4 hrs by fluorescence analysis
T1 sequence (O00519 whole entry): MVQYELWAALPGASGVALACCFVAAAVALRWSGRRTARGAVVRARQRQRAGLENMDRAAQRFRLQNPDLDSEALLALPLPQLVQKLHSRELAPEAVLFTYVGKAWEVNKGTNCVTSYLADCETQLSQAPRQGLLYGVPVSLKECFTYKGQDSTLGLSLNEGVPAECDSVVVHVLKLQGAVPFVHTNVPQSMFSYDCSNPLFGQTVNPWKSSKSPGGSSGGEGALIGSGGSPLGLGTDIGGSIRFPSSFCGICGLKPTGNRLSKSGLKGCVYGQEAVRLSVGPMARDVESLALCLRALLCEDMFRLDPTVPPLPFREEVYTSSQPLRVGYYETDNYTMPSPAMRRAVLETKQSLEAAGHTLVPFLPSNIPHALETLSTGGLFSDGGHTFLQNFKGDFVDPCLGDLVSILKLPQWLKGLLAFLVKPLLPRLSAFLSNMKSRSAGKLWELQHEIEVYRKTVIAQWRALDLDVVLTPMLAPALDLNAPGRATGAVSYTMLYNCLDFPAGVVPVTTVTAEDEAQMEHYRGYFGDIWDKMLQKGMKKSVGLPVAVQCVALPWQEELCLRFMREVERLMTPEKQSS
In short: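 Membrane-enriched lysate (2,5 μg) from HEK293 cells stably expressing human FAAH-1, pre-incubated 50 min with compound or 2,5% DMSO vehicle in 50 mM Tris-HCl pH 7.4, 0.05% fatty acid-free BSA. Then 1 μM AMC arachidonyl amide added, 4 h at 37 °C.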

[2] = target: T2, D(3) dopamine receptor (Homo sapiens, UniProt P35462); assay: Agonist activity at recombinant human dopamine D3 receptor expressed in CHO-K1 cells assessed as […] in cAMP accumulation after 30 mins by HTRF assay relative to dopamine; assay type: functional, cell-based
[3] = target: T3, D(2) dopamine receptor (Homo sapiens, UniProt P14416); assay: Agonist activity at human dopamine D2 receptor-short expressed in CHO-K1 cells assessed as reduction in adenylyl cyclase activator NKH 477 induced cAMP accumulation preincubated for 10 mins followed by NKH 477 addition by HTRF assay; assay type: functional, cell-based
[4] = target: T3, D(2) dopamine receptor; assay: Agonist activity at human dopamine D2 receptor-short expressed in CHO-K1 cells assessed as reduction in adenylyl cyclase activator NKH 477 induced cAMP accumulation preincubated for 10 mins followed by NKH 477 addition by HTRF assay relative to dopamine; assay type: functional, cell-based
[5] = Half life in rat plasma at 2 uM by UPLC-MS analysis; assay type: ADME, cell-free
In short: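 Compound at 2 μM final in rat plasma with 5% DMSO, incubated at 37 °C. Samples taken at 0, 5, 15, 30, 60 and 120 min and quenched in cold acetonitrile with internal standard.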

[6] = Cmax in Sprague-Dawley rat plasma at 3 mg/kg, iv by UPLC-MS analysis; assay type: ADME, organism-based; set-up: dose 3 mg/kg, route intravenous
In short: (§1)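 Cannulated male Sprague-Dawley rats (175–200 g), three per dose, dosed IV at 3 mg/kg or PO at 10 mg/kg in PEG400/Tween 80/saline 10/10/80. Blood taken IV at 0–240 min and PO at 0–1440 min. Plasma extracted with cold acetonitrile plus internal standard and analysed by UPLC-MS/MS against a 1 nM–10 μM calibration. PK parameters derived from time/concentration profiles.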

[7] = Half life in rat liver microsomes at […] by UPLC-MS analysis; assay type: ADME, microsome
[8] = Elimination half life in Sprague-Dawley rat plasma at 3 mg/kg, iv by UPLC-MS analysis; assay type: ADME, organism-based; conditions: read-out: beta t1/2; in short: as §1
[9] = Volume of distribution in Sprague-Dawley rat plasma at 3 mg/kg, iv by UPLC-MS analysis; assay type: ADME, organism-based; in short: as §1
[10] = Clearance in Sprague-Dawley rat plasma at 3 mg/kg, iv by UPLC-MS analysis; assay type: ADME, organism-based; in short: as §1
[11] = Cmax in Sprague-Dawley rat plasma at 10 mg/kg, po by UPLC-MS analysis; assay type: ADME, organism-based; set-up: dose 10 mg/kg, route oral; in short: as §1
[12] = Oral bioavailability in Sprague-Dawley rat […] at 10 mg/kg by UPLC-MS analysis; assay type: ADME, organism-based
[13] = Cmax in Sprague-Dawley rat brain at 10 mg/kg, po by UPLC-MS analysis; assay type: ADME, organism-based; set-up: dose 10 mg/kg, route oral
In short: (§2)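 Male Sprague-Dawley rats, three per time point, dosed orally at 10 mg/kg in PEG400/Tween 80/saline 10/10/80. Brains taken at 1 h and 4 h, homogenized in RIPA buffer and extracted with cold acetonitrile plus internal standard. Compound quantified by UPLC-MS/MS; protein measured by BCA.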

[14] = AUC in Sprague-Dawley rat brain at 10 mg/kg, po by UPLC-MS analysis; assay type: ADME, organism-based; in short: as §2
[15] = system: Brain; assay: Total drug uptake in Sprague-Dawley rat brain at 10 mg/kg, po by UPLC-MS analysis; assay type: ADME, organism-based; conditions: in vivo, read-out: Drug uptake; in short: as §2
[16] = Tmax in Sprague-Dawley rat plasma at 3 mg/kg, iv by UPLC-MS analysis; assay type: ADME, organism-based; in short: as §1
[17] = Tmax in Sprague-Dawley rat brain at 10 mg/kg, po by UPLC-MS analysis; assay type: ADME, organism-based; in short: as §2
[18] = target: Beta-1 adrenergic receptor (Homo sapiens) (UniProt P08588); assay: Displacement of [3H](-)CGP12177 from human beta1 adrenergic receptor expressed in HEK293 cells at 10 to 100 nM after 45 mins by scintillation counting; assay type: cell-based
[19] = target: Beta-2 adrenergic receptor (Homo sapiens) (UniProt P07550); assay: Displacement of [3H](-)CGP12177 from beta2 adrenergic receptor (unknown origin) at 10 to 100 nM by scintillation counting
[20] = target: T4, 5-hydroxytryptamine receptor 1A (Homo sapiens) (UniProt P08908); assay: Displacement of [3H]8-OH-DPAT from human 5HT-1A receptor expressed in Sf9 insect cells at 100 nM after 60 mins by scintillation counting
T4 sequence (whole entry): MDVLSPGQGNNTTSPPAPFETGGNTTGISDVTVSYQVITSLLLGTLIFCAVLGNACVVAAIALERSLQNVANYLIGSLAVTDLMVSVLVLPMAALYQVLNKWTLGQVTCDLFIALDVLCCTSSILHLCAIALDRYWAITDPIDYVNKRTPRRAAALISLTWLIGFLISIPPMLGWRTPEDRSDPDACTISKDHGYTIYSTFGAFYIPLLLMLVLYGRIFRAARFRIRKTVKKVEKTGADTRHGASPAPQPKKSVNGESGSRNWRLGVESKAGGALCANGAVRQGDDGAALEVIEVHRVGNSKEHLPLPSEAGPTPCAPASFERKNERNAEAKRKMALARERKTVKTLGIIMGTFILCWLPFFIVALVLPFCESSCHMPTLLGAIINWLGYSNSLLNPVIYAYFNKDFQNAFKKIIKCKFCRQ

[21] = target: 5-hydroxytryptamine receptor 1B (Rattus norvegicus) (UniProt P28564); assay: Displacement of [125I]CYP from 5HT-1B receptor in OFA rat cortical membranes at 10 to 100 nM after 90 mins by scintillation counting; assay type: cell membranes
[22] = target: T5, Monoglyceride lipase (Homo sapiens) (UniProt Q99685); assay: Irreversible inhibition of human MAGL after 1 hr by LC-MS/MS analysis
T5 sequence (whole entry): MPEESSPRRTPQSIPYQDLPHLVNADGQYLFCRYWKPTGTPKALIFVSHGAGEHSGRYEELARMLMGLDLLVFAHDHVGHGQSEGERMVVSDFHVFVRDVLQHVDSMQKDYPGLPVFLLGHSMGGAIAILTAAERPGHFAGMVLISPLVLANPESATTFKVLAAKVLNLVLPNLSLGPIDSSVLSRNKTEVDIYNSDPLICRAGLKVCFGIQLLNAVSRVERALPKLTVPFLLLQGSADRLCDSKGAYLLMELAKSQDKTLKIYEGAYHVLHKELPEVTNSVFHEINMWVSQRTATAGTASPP

[23] = organism: Homo sapiens; assay: Ratio of EC50 for human dopamine D2 receptor-short expressed in CHO-K1 cells to EC50 for recombinant human dopamine D3 receptor expressed in CHO-K1 cells; assay type: cell-based
[24] = target: T2, D(3) dopamine receptor; assay: Agonist activity at recombinant human dopamine D3 receptor expressed in CHO-K1 cells assessed as […] in cAMP accumulation after 30 mins by HTRF assay; assay type: functional, cell-based

T2 sequence (P35462 whole entry): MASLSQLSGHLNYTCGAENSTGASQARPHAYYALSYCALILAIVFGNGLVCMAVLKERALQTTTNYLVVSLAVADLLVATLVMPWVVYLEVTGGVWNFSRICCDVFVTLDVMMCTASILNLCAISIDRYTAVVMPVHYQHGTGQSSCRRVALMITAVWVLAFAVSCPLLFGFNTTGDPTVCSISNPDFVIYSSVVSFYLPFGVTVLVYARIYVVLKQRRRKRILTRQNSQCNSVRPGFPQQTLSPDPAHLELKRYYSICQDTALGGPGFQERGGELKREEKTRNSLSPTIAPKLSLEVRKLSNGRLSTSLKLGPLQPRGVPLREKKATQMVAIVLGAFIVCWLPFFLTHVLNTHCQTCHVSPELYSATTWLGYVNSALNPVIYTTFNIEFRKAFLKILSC
T3 sequence (P14416 whole entry): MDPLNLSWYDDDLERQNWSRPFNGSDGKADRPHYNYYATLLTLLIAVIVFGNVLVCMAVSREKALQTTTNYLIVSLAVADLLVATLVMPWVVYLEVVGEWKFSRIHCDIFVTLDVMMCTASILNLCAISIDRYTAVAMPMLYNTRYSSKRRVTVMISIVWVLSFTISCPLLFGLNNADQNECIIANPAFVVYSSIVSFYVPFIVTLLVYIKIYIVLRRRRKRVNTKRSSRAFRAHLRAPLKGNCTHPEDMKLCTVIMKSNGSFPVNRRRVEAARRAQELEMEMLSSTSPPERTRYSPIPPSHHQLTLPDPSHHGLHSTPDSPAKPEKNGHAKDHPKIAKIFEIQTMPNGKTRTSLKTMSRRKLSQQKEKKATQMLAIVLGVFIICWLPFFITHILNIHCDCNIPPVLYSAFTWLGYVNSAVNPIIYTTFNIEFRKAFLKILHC
Beta-1 adrenergic receptor (Homo sapiens), sequence (P08588 whole entry, looked up): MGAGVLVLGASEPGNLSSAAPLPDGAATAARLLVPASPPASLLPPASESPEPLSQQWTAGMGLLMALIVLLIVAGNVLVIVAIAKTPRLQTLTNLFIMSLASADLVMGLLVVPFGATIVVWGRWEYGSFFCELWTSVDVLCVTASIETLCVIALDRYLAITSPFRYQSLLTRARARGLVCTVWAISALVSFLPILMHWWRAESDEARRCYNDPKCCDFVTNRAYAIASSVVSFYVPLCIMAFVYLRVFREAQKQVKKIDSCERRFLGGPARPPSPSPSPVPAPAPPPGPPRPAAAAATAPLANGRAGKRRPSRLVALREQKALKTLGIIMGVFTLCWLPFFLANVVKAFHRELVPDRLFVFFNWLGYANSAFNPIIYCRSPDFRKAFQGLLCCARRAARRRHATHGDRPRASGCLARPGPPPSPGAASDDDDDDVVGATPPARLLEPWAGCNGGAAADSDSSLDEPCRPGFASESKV
Beta-2 adrenergic receptor (Homo sapiens), sequence (P07550 whole entry, looked up): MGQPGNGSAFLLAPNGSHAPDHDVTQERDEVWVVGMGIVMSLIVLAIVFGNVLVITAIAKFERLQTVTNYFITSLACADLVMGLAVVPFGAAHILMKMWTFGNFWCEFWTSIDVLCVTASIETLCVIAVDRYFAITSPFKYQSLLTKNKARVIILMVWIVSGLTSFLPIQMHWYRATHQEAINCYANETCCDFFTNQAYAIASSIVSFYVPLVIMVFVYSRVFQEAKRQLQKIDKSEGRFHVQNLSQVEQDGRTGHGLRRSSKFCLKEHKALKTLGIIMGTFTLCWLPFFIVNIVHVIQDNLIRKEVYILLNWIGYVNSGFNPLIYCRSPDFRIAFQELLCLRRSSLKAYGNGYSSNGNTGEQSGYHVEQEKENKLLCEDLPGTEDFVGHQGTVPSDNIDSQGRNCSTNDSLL
5-hydroxytryptamine receptor 1B (Rattus norvegicus), sequence (P28564 whole entry): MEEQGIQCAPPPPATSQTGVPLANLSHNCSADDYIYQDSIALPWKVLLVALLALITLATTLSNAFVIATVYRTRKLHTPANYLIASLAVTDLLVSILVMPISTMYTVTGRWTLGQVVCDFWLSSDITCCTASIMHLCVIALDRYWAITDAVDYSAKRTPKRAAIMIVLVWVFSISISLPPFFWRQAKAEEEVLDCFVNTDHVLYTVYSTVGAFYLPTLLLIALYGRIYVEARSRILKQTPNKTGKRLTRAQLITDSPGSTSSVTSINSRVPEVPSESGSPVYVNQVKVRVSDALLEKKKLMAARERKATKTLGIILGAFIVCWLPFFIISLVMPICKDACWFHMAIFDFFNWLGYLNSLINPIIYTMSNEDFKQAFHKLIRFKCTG

`NC(=O)c1cccc(-c2ccc(OC(=O)NCCCCN3CCN(c4cccc(Cl)c4Cl)CC3)cc2F)c1` showed an IC50 [1] of 0.001 µM, an Efficacy [2] of 74% and an EC50 [3] of 0.0137 µM. For the same compound, the Efficacy [4] was 40.4%.

`NC(=O)c1cccc(-c2ccc(OC(=O)NCCCCN3CCN(c4ccccc4)CC3)cc2)c1` showed an Efficacy [2] of 88%.

`Cl.O=C(NCCCCN1CCN(c2cccc(Cl)c2Cl)CC1)Oc1ccc(-c2ccccc2)cc1` showed a half-life at 2 µM [5] of 1.62 h, a Cmax [6] of 0.5 µg/mL and a half-life at […] [7] of over 1 h. For the same compound, the half-life [8] was 2.42 h, the Vd [9] was 23.7 L/kg and the clearance [10] was 6.6 L/h/kg. The Cmax [11] was 0.054 µg/mL, the bioavailability [12] was 21% and the Cmax [13] was 0.037 µg/mL. The AUC [14] was 1.41 ng·h/mL, the concentration [15] was 0.391 µM and the Tmax [16] was 5 min. For the same compound, the Tmax [17] was 4 h, the inhibition [18] was “inactive” and the inhibition [19] was “inactive”. For the same compound, the inhibition [20] was 60.4%, the inhibition [21] was “inactive” and the inhibition [22] was “inactive”.

Compound `O=C(NCCCN1CCN(c2cccc(Cl)c2Cl)CC1)Oc1ccc2c(c1)[nH]c1ccccc12` has an Efficacy [2] of over 90%.

For `NC(=O)c1cccc(-c2ccc(OC(=O)NCCCCN3CCN(c4ccccc4C(F)(F)F)CC3)cc2)c1`, the Activity [3] was “inactive”.

For `COc1ccccc1N1CCN(CCCCNC(=O)Oc2ccc3c(c2)[nH]c2ccccc23)CC1`, the Efficacy [2] was 66%, the EC50 [3] was 0.0579 µM and the Efficacy [4] was 44%. It also gave a Ratio EC50 [23] of 4.8.

`O=C(NCCCCN1CCN(c2cccc(Cl)c2Cl)CC1)Oc1ccc2c(c1)[nH]c1ccccc12` gave an Efficacy [2] of over 90%.

`O=C(NCCCCN1CCN(c2ccccc2C(F)(F)F)CC1)Oc1ccc(-c2ccccc2)cc1` showed an IC50 [1] of 0.0207 µM, an EC50 [24] of 1.2 µM and an Efficacy [2] of over 90%.

`COc1cc(OC(=O)NCCCCN2CCN(c3cccc(Cl)c3Cl)CC2)ccc1-c1ccccc1` gave an IC50 [1] of 0.0043 µM, an EC50 [24] of 0.00166 µM and an Efficacy [2] of 32%.

From ChEMBL document CHEMBL4007414, “Design, Synthesis, Structure-Activity Relationship Studies, and Three-Dimensional Quantitative Structure-Activity Relationship (3D-QSAR) Modeling of a Series of O-Biphenyl Carbamates as Dual Modulators of Dopamine D3 Receptor and Fatty Acid Amide Hydrolase” (J Med Chem, 2017)
